Results: ChEMBL document CHEMBL1128437, “Derivatives of 17-phenyl-18,19,20-trinorprostaglandin F2 alpha isopropyl ester: potential antiglaucoma agents” (J Med Chem, 1995)

Columns and labels:
Oryctolagus cuniculus [1] = organism: Oryctolagus cuniculus; assay: The mean area between curves for conjunctival hyperemia between treated and control eyes. The effect was tested in rabbit at a dose of 0.5 (ug/eye)
Oryctolagus cuniculus [2] = organism: Oryctolagus cuniculus; assay: The maximal difference in conjunctival hyperemia between treated and control eyes. The effect was tested in rabbit at a dose of 0.5 (ug/eye)
Felis catus [3] = organism: Felis catus; assay: The mean ocular irritation in the treated eyes. An arbitrary scale of from 0 to 3 was used, 0 indicates absence of irritation and 3 complete closure of the lids. The effect was tested in cats at a dose of 1.0 (ug/eye); assay type: functional
Outline: (§1)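 Ocular irritation was scored in the treated eye of trained female cats, 2–3 kg. Drug was given as one topical 20 µL drop in 0.9% NaCl with 0.5% polysorbate 80. The contralateral eye got vehicle only.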

Felis catus [4] = organism: Felis catus; assay: The maximal difference in Intraocular Pressure (IOP) between treated and control eyes. The effect was tested in cats at a dose of 1.0 (ug/eye); assay type: functional
Outline: (§2)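 Domestic female cats, 2–3 kg, trained for IOP measurement. One eye received a topical drop (20 µL) of drug in 0.9% NaCl with 0.5% polysorbate 80; the other eye received vehicle. IOP was read by pneumatonometer under oxibuprocain local anaesthesia before dosing and at 1, 3, 6 and 23 h. The maximal treated-minus-control difference was taken. Area between curves is the treated-eye AUC minus control-eye AUC, per animal.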

Felis catus [5] = organism: Felis catus; assay: The mean ocular irritation in the treated eyes. An arbitrary scale of from 0 to 3 was used, 0 indicates absence of irritation and 3 complete closure of the lids. The effect was tested in cats at a dose of 3.0 (ug/eye); assay type: functional
Outline: as §1

Felis catus [6] = organism: Felis catus; assay: The mean area between curves for Intraocular Pressure (IOP) measured in treated and control eyes. The effect was tested in cats at a dose of 3.0 (ug/eye); assay type: functional
Outline: as §2

Felis catus [7] = organism: Felis catus; assay: The maximal difference in […] pupil diameter between treated and control eyes. The effect was tested in cats at a dose of 1.0 (ug/eye); assay type: functional
Outline: (§3)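 Trained female cats, 2–3 kg, were dosed unilaterally with one 20 µL topical drop of drug in 0.9% NaCl/0.5% polysorbate 80, with vehicle in the contralateral eye. Horizontal pupil diameter was measured with a millimetre ruler under constant 10 lux illumination before dosing and at 1, 3, 6 and 23 h. Reported as maximal treated–control difference or as area between curves, per animal.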

Felis catus [8] = organism: Felis catus; assay: 66 The maximal difference in Intraocular Pressure (IOP) between treated and control eyes. The effect was tested in cats at a dose of 3.0 (ug/eye); assay type: functional
Outline: as §2

Felis catus [9] = organism: Felis catus; assay: The mean area between curves for pupil diameter between treated and control eyes. The effect was tested in cats at a dose of 1.0 (ug/eye); assay type: functional
Outline: as §3

Felis catus [10] = organism: Felis catus; assay: The maximal difference in […] pupil diameter between treated and control eyes. The effect was tested in cats at a dose of 3.0 (ug/eye); assay type: functional
Outline: as §3

Felis catus [11] = organism: Felis catus; assay: The mean area between curves for Intraocular Pressure (IOP) measured in treated and control eyes. The effect was tested in cats at a dose of 1.0 (ug/eye); assay type: functional
Outline: as §2

Felis catus [12] = organism: Felis catus; assay: The mean area between curves for pupil diameter between treated and control eyes. The effect was tested in cats at a dose of 3.0 (ug/eye); assay type: functional
Outline: as §3

Monkey [13] = assay: The mean area between curves for Intraocular Pressure (IOP) measured in treated and control eyes. The effect was tested in monkey at a dose of 3.0 (ug/eye); assay type: functional, Cercopithecidae
Outline: (§4)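 Cynomolgus monkeys trained for IOP measurement were sedated with ketamine (2–3 mg/kg) for transport and seated in restraint chairs under oxibuprocain local anaesthesia. One eye received a 10 µL drop of drug in 0.9% NaCl/0.5% polysorbate 80; the fellow eye received vehicle. IOP was read by pneumatonometer calibrated for monkey eyes before dosing and at 1, 2, 4 and 6 h. Matched-pair t test, n = 6.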

Felis catus [14] = organism: Felis catus; assay: The maximal difference in Intraocular Pressure (IOP) between treated and control eyes. The effect was tested in cats at a dose of 3.0 (ug/eye); assay type: functional
Outline: as §2

Monkey [15] = assay: The maximal difference in Intraocular Pressure (IOP) between treated and control eyes. The effect was tested in monkey at a dose of 3.0 (ug/eye); assay type: functional, Cercopithecidae
Outline: as §4

Row | Structure (SMILES) | H ABC (Oryctolagus cuniculus [1]) | Hmax (Oryctolagus cuniculus [2]) | Irritation (Felis catus [3]) [arbitrary units] | Imax (Felis catus [4]) [mmHg] | Irritation (Felis catus [5]) [arbitrary units] | I ABC (Felis catus [6]) | Pmax (Felis catus [7]) [mm] | Imax (Felis catus [8]) [mmHg] | P ABC (Felis catus [9]) | Pmax (Felis catus [10]) [mm] | I ABC (Felis catus [11]) | P ABC (Felis catus [12]) | I ABC (Monkey [13]) | Imax (Felis catus [14]) [mmHg] | Imax (Monkey [15]) [mmHg]
1 | CC(C)OC(=O)CCC/C=C\C[C@@H]1[C@@H](/C=C/[C@@H](O)CCc2ccc(-c3ccsc3)cc2)[C@H](O)C[C@@H]1O | <0.8 | 0.3 | 0.2 | <-4 | 0.6 | <-66 | -1 | -5 | -3.3 | < -1.2 | -63.2 | <-9.2 |  |  | 
2 | CC(C)OC(=O)CCC/C=C\C[C@@H]1[C@@H](/C=C/[C@@H](O)CCc2ccc(-c3ccco3)cc2)[C@H](O)C[C@@H]1O | -0.2 | -0.1 |  |  | 0.6 | -76.1 |  |  |  | -0.6 |  | -6 | 0.5 | <-5 | 0.3
